We go through two compounds from ChEMBL document CHEMBL4038304, “Chiral Indolylarylsulfone Non-Nucleoside Reverse Transcriptase Inhibitors as New Potent and Broad Spectrum Anti-HIV-1 Agents” (J Med Chem, 2017).

Active and inactive are the calls of the source. No cut-off for these calls is given here. Bounds are passed on as bounds.

Data set [1] concerns Human immunodeficiency virus 1. In words: Ratio of EC50 for HIV-1 harboring reverse transcriptase K103N mutant infected in human MT4 cells to EC50 for HIV1 NL4-3 infected in human MT4 cells. The data set is classed as functional. The essentials:
(§1)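 Fold change calculated as EC50 against the stated resistant mutant HIV-1 strain divided by EC50 against wild-type NL4-3. Both EC50s come from MTT read-out of virus-induced death in MT-4 cells, mean of two to three independent experiments each in triplicate.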

The test system of data set [2] is hippocampal neurons (Mus musculus). In words: Neuroprotective activity against glutamate-induced excitotoxicity in C57BL/6 mouse hippocampal neurons assessed as increase in cell viability at 1000 nM preincubated for 30 mins followed by reincubation in conditioned culture media for 18 hrs in presence of glutamate by hemacytometric analysis.
Data set [3] has as its system Human immunodeficiency virus 1. In words: Ratio of EC50 for HIV-1 harboring reverse transcriptase Y181C mutant infected in human MT4 cells to EC50 for HIV1 NL4-3 infected in human MT4 cells. The class given is functional. The essentials: as §1
Data set [4] has as its system BV-2. In words: Cytotoxicity against C57BL/6 mouse BV2 cells assessed as effect on cell proliferation rate at 10 to 10000 nM up to 48 hrs by MTT assay. To be noted: bv-2, 48 h, 10 µM. The class given is cell-based. The essentials: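 BV2 microglial cells cultured with compound at 10, 102, 103 and 104 nM, then proliferation rate measured.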
Background: Tetrazolium dyes change colour on reduction, which living cells bring about.

The subject of data set [5] is BV-2. In words: Antineuroinflammatory activity in C57BL/6 mouse BV2 cells assessed as inhibition of LPS-induced nitric oxide production at 1 to 10 uM after 24 hrs by Griess assay. The data set is classed as functional, cell-based. For orientation: Nitrite, measured by Griess reagent, commonly stands in for NO production.
Data set [6] can be described thus: Cytotoxicity against human MT4 cells assessed as cell viability by MTT assay. The data set is classed as cell-based. The essentials:
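Uninfected MT-4 cells scored for viability by MTT. […] Values are means of two to three independent experiments, each run in triplicate.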

In data set [7] the test system is BV-2. In words: Downregulation of iNOS mRNA levels in C57BL/6 mouse BV2 cells at 1000 nM after 24 hrs by RT-PCR assay. The data set is classed as functional, cell-based.
Data set [8] deals with Human immunodeficiency virus 1. In words: Ratio of EC50 for HIV-1 harboring reverse transcriptase K103N/[…] double mutant infected in human MT4 cells to EC50 for HIV1 NL4-3 infected in human MT4 cells. The class given is functional. In outline: as §1
The nature of data set [9]: Selectivity index, ratio of CC50 for human MT4 cells to EC50 for HIV1 NL4-3 infected in human MT4 cells. The class given is toxicity, cell-based. To be noted: read-out: Ratio CC50/EC50. The essentials:
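SI computed as CC50/EC50, using the MTT-based CC50 in uninfected MT-4 cells and the MTT-based EC50 against HIV-1 NL4-3-induced cell death in MT-4 cells. Experiments were run in triplicate, two to three times.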

The subject of data set [10] is BV-2. Briefly: Effect on fizz mRNA levels in C57BL/6 mouse BV2 cells at 1000 nM after 24 hrs by RT-PCR assay. The data set is classed as functional, cell-based.
Data set [11] deals with BV-2. Briefly: Downregulation of CD86 mRNA levels in C57BL/6 mouse BV2 cells at 1000 nM after 24 hrs by RT-PCR assay. The data set is classed as functional, cell-based.
Data set [12] has as its system Human immunodeficiency virus 1. Briefly: Antiviral activity against HIV1 harboring reverse transcriptase K103N mutant infected in human […] cells assessed as protection against virus-induced cytopathic effect measured on day 5 post infection by MTT assay. To be noted: Human immunodeficiency virus 1, 120 h. The class given is functional, cell-based. For orientation: Protection from cytopathic effect is a common read-out in antiviral testing.

Data set [13] has as its system BV-2. In words: Effect on CD163 mRNA levels in C57BL/6 mouse BV2 cells at 1000 nM after 24 hrs by RT-PCR assay. The class given is functional, cell-based.
Data set [14] relates to Human immunodeficiency virus 1. In words: Antiviral activity against HIV1 NL4-3 infected in human […] cells assessed as protection against virus-induced cytopathic effect measured on day 5 post infection by MTT assay. To be noted: Human immunodeficiency virus 1, NL4-3, 120 h. The class given is functional, cell-based. The essentials: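 Values are means of two to three independent experiments, each run in triplicate. The lowest detectable concentration is reported where activity fell below the assay limit.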

In data set [15] the test system is Human immunodeficiency virus 1. Briefly: Antiviral activity against HIV1 harboring reverse transcriptase K103N /[…] double mutant infected in human […] cells assessed as protection against virus-induced cytopathic effect measured on day 5 post infection by MTT assay. To be noted: Human immunodeficiency virus 1, 120 h. The data set is classed as functional, cell-based.

The test system of data set [16] is Human immunodeficiency virus 1. Briefly: Antiviral activity against HIV1 harboring reverse transcriptase Y181C mutant infected in human […] cells assessed as protection against virus-induced cytopathic effect measured on day 5 post infection by MTT assay. The data set is classed as functional, cell-based. To be noted: Human immunodeficiency virus 1, 120 h.
The subject of data set [17] is Human immunodeficiency virus 1. In words: Antiviral activity against HIV1 harboring reverse transcriptase Y188L mutant infected in human […] cells assessed as protection against virus-induced cytopathic effect measured on day 5 post infection by MTT assay. To be noted: Human immunodeficiency virus 1, 120 h. The class given is functional, cell-based.
Data set [18] relates to Human immunodeficiency virus 1. In words: Ratio of EC50 for HIV-1 harboring reverse transcriptase Y188L mutant infected in human MT4 cells to EC50 for HIV1 NL4-3 infected in human MT4 cells. The class given is functional. In outline: as §1

Broadly, the CC50 is the concentration that lowers cell viability or growth by half. One may read the EC50 as the concentration needed to bring the measured effect to its halfway point. As to `Cc1cc(C)cc(S(=O)(=O)c2c(C(=O)NC(C)C(=O)NCc3ccncc3)[nH]c3ccc(Cl)cc23)c1` (racemic), the “Ratio EC50” value in data set [1] worked out at 52; in data set [3], 105; in data set [8], 4190; in data set [18], 4095. Besides, the outcome (in [2]; with BV-2 [5]; with BV-2 [7]; in the data set on BV-2 [11]) was Active. Moreover, in the data set on BV-2 [4], the Activity result was “Non-Toxic”. In addition, the CC50 in [6] stood at 19500 nM. Besides, in data set [9], the selectivity ratio stood at 102000. Also, the outcome in the data set on BV-2 [10] and with BV-2 [13] was inactive. Besides, the EC50 in data set [12] was 1.9 nM; in data set [14], 0.2 nM; in [15], 838 nM; in data set [16], 21 nM; in [17], 819 nM.
In the case of `O=C1Nc2ccc(Cl)cc2[C@@](C#CC2CC2)(C(F)(F)F)O1` [EFAVIRENZ], the outcome (in [2]; in the data set with BV-2 [10]; in the data set with BV-2 [13]) was inactive. Also, the Activity result with BV-2 [4] is recorded as “Non-Toxic”. In addition, the outcome in the data set on BV-2 [5] and in the data set on BV-2 [7] was Active. Further, the 50% cytotoxic concentration (CC50) in data set [6] is over 15800 nM. In addition, the EC50 in [12] was 130 nM; in data set [14], 15.9 nM; in data set [15] it was over 317 nM; in data set [16] it was 160 nM; in [17], 760 nM.
